Compound activity from PubChem.
SKKanGAS inh: SKKanGAS growth inhibition; S. pyogenes SKKanGAS, kanamycin growth, BacTiter-Glo, 6 h; inhibition, % at 7.5 µM; 1.3% of 300,000 active; AID 1662;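 active = mean replicate score, as percent of positive control median, at least 50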;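 also: strain carries kanamycin resistance gene driven by streptokinase promoter and grows in 40 µg/ml kanamycin; loss of luminescence reflects streptokinase promoter inhibition or plain growth inhibition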
CSC inhib: cancer stem cell inhibition. AID 2717. inhibition, % at 7.5 µM. cancer stem cell-like cells viability, luminescence. 1.1% of 300,000 active; in the data active = inhibition above about 75%; tested in HMLE shEcad cells
Beta apoptosis: blocks beta cell apoptosis. INS-1E cytokine-induced death, ATP luminescence, 48 h; percent of positive-control rescue, neutral wells zero. protection from apoptosis, % (concentration not given with the values). 0.8% of 300,000 active;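 active = Every replicate reaches about 75%, or at least half do and their mean reaches it too, limit read from the data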;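 also: higher means more ATP so stronger rescue from cytokine killing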
HIF activator: HIF pathway transcriptional activation; U2OS HRE-luciferase reporter, luminescence; normalized: DMSO 0%, desferrioxamine 100%; activation, % at 7.5 µM (by protocol); 0.32% of 300,000 active;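 active = mean activation of at least 10% of the iron chelator positive control signal, with at least half of replicates also reaching 10%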
PfHsp90 set2: inhibits growth of yeast expressing Plasmodium falciparum Hsp90. inhibition, % at 9.4 µM. AID 504621. 0.32% of 310,000 active. S. cerevisiae expressing PfHsp90, BacTiter-Glo ATP, 48 h; yeast lacking PDR1 and PDR3 efflux regulators;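 active = every replicate shows inhibition above about 80%, whatever the replicate mean, limit read from the data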
T cruzi inh: T. cruzi replication inhibition; T. cruzi beta-gal in NIH3T3, luminescence, 90 h; inhibition, % (concentration not given with the values); 1.4% of 300,000 active; AID 1885;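 active = mean inhibition across valid replicates above about 55%, limit read from the data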;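 also: signal also drops with host cell toxicity which is not excluded here; higher percent means less beta-gal luminescence so fewer parasites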
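Read-out: Parasite load inhibition, % | Test system: Mouse NIH/3T3 fibroblasts infected with β-gal-expressing T. cruzi Tulahuen C4 | Amount: 5,000 cells/well | Medium: DMEM, 2% fetal bovine serum | Signal: GalScreen β-gal luminescence, detergent lysis, 60 min | Timing: 3 h attach, ≥90 h co-culture | Also added: Tulahuen C4 trypomastigotes, 5000/well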
Large screens that a line does not name were inactive. Sampled rows, rich in hits. Any-hit rate of the full collection: about 3.6%.

O=C(COc1ccc(Cl)cc1)NCc1ccncc1	none
CC(C)CC(NC(=O)C(NC(=O)C(Cc1ccc(OCc2ccccc2)cc1)NC(=O)OC(C)(C)C)C(C)C)C(N)=O (centres undefined)	CSC inhib 137.7
COc1ccc(NC(=O)Cc2ccccc2)cn1	none
COc1cc(/C=C2/CCC/C(=C\c3cc(O)c(OC)c(Cl)c3)C2=O)cc(Cl)c1O	CSC inhib 119
CC(C)(C)c1cc[n+](C2=C([O-])c3ccccc3C(=O)/C2=N\S(=O)(=O)c2cccs2)cc1	SKKanGAS inh 56, Beta apoptosis 107 (no result: PfHsp90 set2)
CC12CCC(CC1)C(C)(C)O2	SKKanGAS inh 100.3
COc1ccc(NC(=O)C2CCCN(S(C)(=O)=O)C2)cc1OC (centres undefined)	none
Oc1ccc(-c2c(C3=CCCCC3)sc3ccccc23)cc1	SKKanGAS inh 56, PfHsp90 set2 inconclusive
Cc1cc(C)n(-c2nc(NCCN(C)C)c3c4c(sc3n2)CCCC4)n1	Beta apoptosis 112
COCCNC(=O)c1cccc(OC2CCN(Cc3ccc(C(=O)OC)cc3)CC2)c1	none (no result: Beta apoptosis)
COc1ccc(NS(=O)(=O)c2cc(NC(=O)c3ccc(=O)[nH]c3)ccc2N2CCCC2)cc1	CSC inhib 133.5
CC1CCN(c2nc(Cl)nc(Nc3ccc([N+](=O)[O-])cc3)n2)CC1	CSC inhib inconclusive, PfHsp90 set2 98
Cc1ccc2sc(NNC(=O)C3COc4ccccc4O3)nc2c1C (centres undefined)	none (no result: SKKanGAS inh, HIF activator, T cruzi inh)
Nc1ccc2c(c1)C(=O)c1ccccc1-2	none
COc1ccc2nc(NC(=O)c3ccc([N+](=O)[O-])o3)sc2c1	CSC inhib 75 (no result: Beta apoptosis)
Cc1cc(C)n(-c2nc(SCC(=O)Nc3nccs3)c3c4c(sc3n2)COC(C)(C)C4)n1	SKKanGAS inh 58
CCC(=O)Nc1nc2ccccc2n1Cc1ccccc1Cl	SKKanGAS inh 63.1
COc1cc(/C=C2\CC(C(C)(C)C)C/C(=C\c3cc(OC)c(OC)c(OC)c3)C2=O)cc(OC)c1OC (centres undefined)	CSC inhib 107, Beta apoptosis 98
COc1ccccc1CCC(=O)Oc1ccccc1C#N	none
NS(=O)(=O)c1ccc(Oc2ccc(S(N)(=O)=O)cc2)cc1	none
CCOC(=O)c1sc(-c2ccccc2)cc1NC(=O)Nc1ccccc1	T cruzi inh 55.1
CN(C)S(=O)(=O)c1ccc(Cl)c(C(=O)Nc2nc3ccccc3[nH]2)c1	none
N#Cc1c(N2CCN(c3ccc([N+](=O)[O-])cc3)CC2)[n+](=O)c2ccc(Cl)cc2n1[O-]	none (no result: SKKanGAS inh, CSC inhib, Beta apoptosis, HIF activator, T cruzi inh)
CCOc1cccc(CN2CCCC(CCC(=O)NCc3ccccc3F)C2)c1O (centres undefined)	T cruzi inh 56.0
O=C(NCc1ccncc1)C(=O)Nc1nc(C23CC4CC(CC(C4)C2)C3)cs1	none
O=C(NCCc1c[nH]c2ccccc12)C(=O)c1c[nH]c2ccccc12	CSC inhib 112 (no result: Beta apoptosis)
CCCCCCCCNC(=O)/C(C#N)=C/c1ccccc1[N+](=O)[O-]	PfHsp90 set2 110.4
CN(CC(=O)Nc1cccc(F)c1)C(=O)c1cccc(S(=O)(=O)N2CCN(c3ccc(F)cc3)CC2)c1	none (no result: SKKanGAS inh, CSC inhib, Beta apoptosis, HIF activator, T cruzi inh)
COc1ccc(-c2sc3ccccc3c2C#CCCO)cc1	CSC inhib 91.6
CSCc1c(C(=O)OCC(=O)NC2CCCCC2)oc2ccccc12	none (no result: SKKanGAS inh, HIF activator, PfHsp90 set2, T cruzi inh)
COC(=O)CN1C(=O)[C@H]2[C@@H](c3ccc(C)o3)N3C(=O)CN(CCO)C(=O)[C@@]3(Cc3ccccc3)[C@H]2C1=O	none
CCN(Cc1ccc(C#CCCO)cc1)CC1CCCN(CCc2cccc(F)c2)C1 (centres undefined)	T cruzi inh 64
CC1CCCCN1CC(O)COCc1ccc(Cl)cc1 (centres undefined)	none (no result: Beta apoptosis)
CCOC(=O)c1sc(NC(=O)Nc2ccccc2Cl)cc1C	CSC inhib 93.7, T cruzi inh 64.6
O=[N+]([O-])c1ccc(N2CCN(C(=S)Nc3cccc(F)c3)CC2)cc1	none
CC(C)COC(=O)NCC12C=CC(O1)C1C(=O)N(c3ccc(Cl)cc3)C(=O)C12 (centres undefined)	none (no result: PfHsp90 set2)
CC(C)c1ccc(/C=N/n2cnnc2)cc1	none
O=C(Oc1c(CN2CCOCC2)cc(Cl)c2cccnc12)c1ccccc1	Beta apoptosis inconclusive
Cc1ccc(NS(=O)(=O)c2ccc(C3CCCCC3)cc2)cc1	SKKanGAS inh 76.3
COc1cccc(N2C(=O)CC(N3CCN(S(=O)(=O)c4ccccc4[N+](=O)[O-])CC3)C2=O)c1 (centres undefined)	none (no result: SKKanGAS inh, CSC inhib, Beta apoptosis, HIF activator, T cruzi inh)
O=C(NCc1cccnc1)C(=O)Nc1nc(C23CC4CC(CC(C4)C2)C3)cs1	Beta apoptosis 161.5
Fc1cccc(CSc2ncnc3c2ncn3C2CCCCO2)c1 (centres undefined)	none (no result: SKKanGAS inh, CSC inhib, Beta apoptosis, HIF activator, T cruzi inh)
Cc1cc(C)c2ccc(N)nc2c1O	SKKanGAS inh 99
COc1ccc(Nc2ccc3c(c2)=NC2(CCCCC2)[N+]=3[O-])cc1	Beta apoptosis 104.3, T cruzi inh 58.4 (no result: PfHsp90 set2)
CCOc1ccc(CN2CCCC(CNC(=O)c3ccc(F)cc3)C2)cc1CO (centres undefined)	T cruzi inh 62.1
Cc1cc(C)c(C(N)=O)c(SCC(=O)c2cc(C)n(-c3cc(C)on3)c2C)n1	none (no result: SKKanGAS inh, HIF activator, T cruzi inh)
CC[C@@]1(C(=O)OC)N[C@H](CN(C)C(=O)Nc2ccc(C(F)(F)F)cc2)[C@@H]2C(=O)N(C)C(=O)[C@@H]21	none (no result: SKKanGAS inh, CSC inhib, Beta apoptosis, HIF activator, T cruzi inh)
O=C(CN(C1CC1)S(=O)(=O)c1ccc(S(=O)(=O)N2CCCCCC2)cc1)Nc1ccccc1	none
CC(=O)Nc1ccc(NC(=O)C(C)OC(=O)CN2C(=O)C3CCCCC3C2=O)cc1 (centres undefined)	none (no result: SKKanGAS inh, CSC inhib, Beta apoptosis, HIF activator, T cruzi inh)
Cc1cccc(NC(=O)CC(=O)Nc2cccc(C)c2)c1	none
COc1cc(/C=N/NC(=O)c2cc(-c3ccccc3)nc3ccccc23)ccc1O	none
CCC(C)(C)NC(=O)C(C(C)C)N(CC1CCCO1)C(=O)CNS(=O)(=O)c1ccccc1 (centres undefined)	none
CC1CC(C)CN(C(=O)c2cc3ccccc3o2)C1 (centres undefined)	none (no result: PfHsp90 set2)
O=C(Nc1ccccc1N1CCN(C(=O)c2ccccc2)CC1)c1ccc(Cl)cc1	none
CC(=NNc1nc2ccccc2o1)c1cc2ccccc2cn1	PfHsp90 set2 145 (no result: SKKanGAS inh, CSC inhib, Beta apoptosis, HIF activator, T cruzi inh)
CC1Sc2n(c3ccccc3[n+]2C)N=C1c1ccccc1 (centres undefined)	none
COc1ccc(/C=N/NS(=O)(=O)c2ccc(F)cc2)cc1COc1cc(F)ccc1[N+](=O)[O-]	T cruzi inh 58.7
CCCc1c(C(=O)Nc2ccc(C(F)(F)F)cc2)cnn1-c1ccccc1	none
Cc1nc2nc(C)n(CCN3CCOCC3)c(=O)c2c(-c2cccc([N+](=O)[O-])c2)c1C(=O)CCCCCCCCCCN1CCC(c2ccccc2)(c2ccccc2)CC1	none (no result: SKKanGAS inh, CSC inhib, Beta apoptosis, HIF activator, T cruzi inh)
O=C(Nc1cc(Sc2nc3ccccc3s2)cc([N+](=O)[O-])c1)c1ccccc1F	T cruzi inh 65
O=C(c1cccs1)c1c[nH]cc1-c1ccccc1	none (no result: Beta apoptosis, PfHsp90 set2)
CC(c1ccccc1)N1C(=O)/C(=C/c2ccncc2)SC1=S (centres undefined)	CSC inhib 85.4 (no result: Beta apoptosis)
COC(=O)C1CCN(CC(=O)Nc2cc(Cl)ccc2OC)CC1	T cruzi inh 54.8 (no result: CSC inhib, PfHsp90 set2)
